Laboratory results taken from ChEMBL document CHEMBL4680111, “Target Validation and Identification of Novel Boronate Inhibitors of the Plasmodium falciparum Proteasome” (J Med Chem, 2018).
One block for each molecule: values may come before it. Active and inactive are the calls of the source. The rule behind the calls is not given here.

Experiments:
Plasmodium falciparum [1] = test: Antiplasmodial activity against DHA-resistant and sorbitol synchronized ring stage forms of Plasmodium falciparum Cam3.II^R539T expressing K13 mutant assessed as reduction in parasitemia incubated for 3 hrs by pulse exposure based Syto-61 staining dye based flow cytometry analysis; assay type: functional; details: read-out: LD50 (the source's name)
Method in brief: (§1)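 Tightly synchronized early-ring parasites (1-3 h post-invasion) exposed to compound for 3 h, then viability assessed in the next cycle. Cells stained with 2 µM Syto-61 and parasitemia read by flow cytometry, normalized to untreated and kill controls (2 µM DHA, 48-72 h). Mean ± SEM of three independent experiments.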

[2] = target: T1, Proteasome component C5 (Homo sapiens) (UniProt P20618); test: Inhibition of human 20S constitutive proteasome beta 1 subunit assessed as inhibition of BMV037 probe labeling at 1 to 10 uM incubated for 1 hr by SDS-PAGE analysis; details: dose 1-10 µM
T1 sequence (whole entry): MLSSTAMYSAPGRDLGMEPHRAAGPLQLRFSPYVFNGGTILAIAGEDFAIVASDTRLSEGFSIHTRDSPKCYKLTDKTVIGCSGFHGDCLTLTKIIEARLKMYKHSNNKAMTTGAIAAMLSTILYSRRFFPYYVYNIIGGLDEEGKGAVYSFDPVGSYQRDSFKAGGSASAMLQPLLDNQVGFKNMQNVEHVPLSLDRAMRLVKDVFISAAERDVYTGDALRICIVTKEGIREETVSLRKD
Method in brief: (§2)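 Purified human constitutive 20S (20 nM) was treated with compound at 37°C for 1 h, then labelled with 10 µM BMV037 at 37°C for 2 h. Samples were run on 10% Bis-Tris gel with MOPS buffer, and active subunits were detected by Cy5 fluorescence scan.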

Plasmodium falciparum [3] = test: Antiplasmodial activity against sorbitol synchronized ring stage Plasmodium falciparum 3D7 assessed as reduction in parasitemia incubated for 72 hrs by Syto-61 staining dye based flow cytometry analysis; assay type: functional; details: read-out: LD50 (the source's name)
Method in brief: (§3)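 Sorbitol-treated ring-stage parasites in O+ human erythrocytes were incubated with compound for 72 h, and viability was read in the second cycle. Read-out was Syto-61 (2 µM) flow cytometry of parasitemia, normalized to untreated and 2 µM DHA-killed controls. Mean ± SEM of three independent experiments.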

[4] = system: Plasmodium falciparum 3D7; test: Inhibition of 20S proteasome beta 5 subunit from bortezomib resistant Plasmodium falciparum 3D7 trophozoite infected erythrocytes assessed as inhibition of BMV037 probe labeling at 1 to 10 uM incubated for 1 hr by SDS-PAGE analysis; details: dose 1-10 µM
Plasmodium falciparum [5] = test: Antiplasmodial activity against sorbitol synchronized ring stage bortezomib-resistant Plasmodium falciparum 3D7 clone B2a assessed as reduction in parasitemia incubated for 72 hrs by Syto-61 staining dye based flow cytometry analysis; assay type: functional; details: read-out: LD50 (the source's name); method in brief: as §3
Plasmodium falciparum [6] = test: Antiplasmodial activity against sorbitol synchronized ring stage bortezomib-resistant Plasmodium falciparum 3D7 clone B1a assessed as reduction in parasitemia incubated for 72 hrs by Syto-61 staining dye based flow cytometry analysis; assay type: functional; details: read-out: LD50 (the source's name); method in brief: as §3
[7] = target: T2, Proteasome subunit beta type-8 (Homo sapiens) (UniProt P28062); test: Inhibition of human 20S immunoproteasome beta 5 subunit assessed as inhibition of BMV037 probe labeling at 1 to 10 uM incubated for 1 hr by SDS-PAGE analysis; details: dose 1-10 µM
T2 sequence (whole entry): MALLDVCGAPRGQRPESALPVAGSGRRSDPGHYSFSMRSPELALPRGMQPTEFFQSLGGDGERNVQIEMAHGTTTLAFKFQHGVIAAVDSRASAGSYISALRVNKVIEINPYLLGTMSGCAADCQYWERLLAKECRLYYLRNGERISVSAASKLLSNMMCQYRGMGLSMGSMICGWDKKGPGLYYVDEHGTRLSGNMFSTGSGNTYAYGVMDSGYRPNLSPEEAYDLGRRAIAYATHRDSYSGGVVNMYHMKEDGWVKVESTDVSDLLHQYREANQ
Method in brief: (§4)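 Purified human immuno-20S (20 nM) was incubated with compound at 37°C for 1 h, then labelled with 10 µM BMV037 at 37°C for 2 h. Samples were run on 4-12% Bis-Tris gel with MES buffer, and active subunits were visualised by Cy5 fluorescence.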

[8] = target: T3, Proteasome subunit beta type-9 (Homo sapiens) (UniProt P28065); test: Inhibition of human 20S immunoproteasome beta 1 subunit assessed as inhibition of BMV037 probe labeling at 1 to 10 uM incubated for 1 hr by SDS-PAGE analysis; details: dose 1-10 µM; method in brief: as §4
T3 sequence (whole entry): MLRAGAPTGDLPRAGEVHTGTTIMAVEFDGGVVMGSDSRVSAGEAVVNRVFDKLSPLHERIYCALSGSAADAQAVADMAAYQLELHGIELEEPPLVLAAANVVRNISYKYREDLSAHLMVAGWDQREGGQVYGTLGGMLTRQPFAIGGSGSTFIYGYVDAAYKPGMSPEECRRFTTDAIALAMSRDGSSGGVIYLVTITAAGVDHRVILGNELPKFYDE

Plasmodium falciparum [9] = test: Antiplasmodial activity against DHA-sensitive and sorbitol synchronized ring stage forms of Plasmodium falciparum Cam3.II^rev expressing K13 wild-type genotype assessed as reduction in parasitemia incubated for 3 hrs by pulse exposure based Syto-61 staining dye based flow cytometry analysis; assay type: functional; details: read-out: LD50 (the source's name); method in brief: as §1
[10] = target: T4, Proteasome Macropain subunit MB1 (Homo sapiens) (UniProt P28074); test: Inhibition of human 20S constitutive proteasome beta 5 subunit assessed as inhibition of BMV037 probe labeling at 1 to 10 uM incubated for 1 hr by SDS-PAGE analysis; details: dose 1-10 µM; method in brief: as §2
T4 sequence (whole entry): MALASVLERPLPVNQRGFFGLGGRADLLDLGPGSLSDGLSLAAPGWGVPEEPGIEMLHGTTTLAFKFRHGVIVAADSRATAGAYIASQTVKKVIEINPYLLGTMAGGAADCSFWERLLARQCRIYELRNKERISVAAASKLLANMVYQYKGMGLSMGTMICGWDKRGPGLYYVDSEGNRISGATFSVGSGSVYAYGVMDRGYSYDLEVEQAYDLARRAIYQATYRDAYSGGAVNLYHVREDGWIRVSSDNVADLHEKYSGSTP

[11] = Inhibition of Plasmodium falciparum 20S proteasome beta 2 subunit trypsin-like activity using fluorogenic peptide Ac-WLR-AMC as substrate in presence of PA28alpha incubated for 1 to 2 hrs by fluorescence microplate reader assay
[12] = system: Plasmodium falciparum 3D7; test: Inhibition of 20S proteasome beta 1 subunit from bortezomib resistant Plasmodium falciparum 3D7 trophozoite infected erythrocytes assessed as inhibition of BMV037 probe labeling at 1 to 10 uM incubated for 1 hr by SDS-PAGE analysis; details: dose 1-10 µM
[13] = Inhibition of Plasmodium falciparum 20S proteasome beta 1 subunit caspase-like activity using fluorogenic peptide Ac-nLPnLD-AMC as substrate in presence of PA28alpha incubated for 1 to 2 hrs by fluorescence microplate reader assay
Plasmodium falciparum [14] = test: Inhibition of proteasome in Plasmodium falciparum trophozoite stage transfected with GFP-DD assessed as reduction in GFP-DD fusion protein degradation at 0.02 to 0.5 uM incubated for 3 hrs in absence of Shield-1 by Western blot analysis; details: dose 0.02-0.5 µM
Method in brief: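 GFP-DD reporter parasites were held in Shield-1 for 24 h, washed out, then treated as trophozoites (5% hematocrit, 5% parasitemia) with compound for 3 h at 37°C. […] Representative of four independent experiments.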

[15] = Inhibition of Plasmodium falciparum 20S proteasome beta 5 subunit chymotrypsin-like activity using fluorogenic peptide Ac-WLA-AMC as substrate in presence of PA28alpha incubated for 1 to 2 hrs by fluorescence microplate reader assay
Plasmodium falciparum [16] = test: Inhibition of Plasmodium falciparum 20S proteasome beta 1 subunit caspase-like activity using fluorogenic peptide Ac-nLPnLD-AMC as substrate in presence of PA28alpha at 0.8 uM measured over 5 hrs by fluorescence microplate reader assay
Plasmodium falciparum [17] = test: Inhibition of Plasmodium falciparum 20S proteasome beta 2 subunit trypsin-like activity using fluorogenic peptide Ac-WLR-AMC as substrate in presence of PA28alpha at 0.8 uM measured over 5 hrs by fluorescence microplate reader assay
Plasmodium falciparum [18] = test: Inhibition of Plasmodium falciparum 20S proteasome beta 5 subunit chymotrypsin-like activity using fluorogenic peptide Ac-WLA-AMC as substrate in presence of PA28alpha at 0.8 uM measured over 5 hrs by fluorescence microplate reader assay
[19] = target: T5, Proteasome subunit beta type-9 (Homo sapiens, UniProt P28065); test: Inhibition of human 20S immunoproteasome beta 1 subunit caspase-like activity using fluorogenic peptide Ac-nLPnLD-AMC as substrate in presence of PA28alpha incubated for 1 to 2 hrs by fluorescence microplate reader assay
T5 sequence (P28065 whole entry): T3 sequence (whole entry)

[20] = target: T6, Proteasome subunit beta type-10 (Homo sapiens, UniProt P40306); test: Inhibition of human 20S immunoproteasome beta 2 subunit trypsin-like activity using fluorogenic peptide Ac-WLR-AMC as substrate in presence of PA28alpha incubated for 1 to 2 hrs by fluorescence microplate reader assay
T6 sequence (P40306 whole entry): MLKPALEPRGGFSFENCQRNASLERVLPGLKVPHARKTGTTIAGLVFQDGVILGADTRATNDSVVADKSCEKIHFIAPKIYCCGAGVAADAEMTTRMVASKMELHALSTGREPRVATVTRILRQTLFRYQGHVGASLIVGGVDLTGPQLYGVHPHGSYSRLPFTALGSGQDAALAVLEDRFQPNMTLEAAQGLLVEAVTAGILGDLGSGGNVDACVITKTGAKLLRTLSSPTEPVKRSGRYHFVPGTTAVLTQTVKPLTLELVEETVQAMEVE

[21] = target: T7, Proteasome Macropain subunit MB1 (Homo sapiens, UniProt P28074); test: Inhibition of human 20S constitutive proteasome beta 5 subunit chymotrypsin-like activity using fluorogenic peptide Ac-WLA-AMC as substrate in presence of PA28alpha incubated for 1 to 2 hrs by fluorescence microplate reader assay
T7 sequence (P28074 whole entry): T4 sequence (whole entry)

[22] = target: T8, Proteasome subunit beta type-6 (Homo sapiens, UniProt P28072); test: Inhibition of human 20S constitutive proteasome beta 1 subunit caspase-like activity using fluorogenic peptide Ac-nLPnLD-AMC as substrate in presence of PA28alpha incubated for 1 to 2 hrs by fluorescence microplate reader assay
T8 sequence (P28072 whole entry): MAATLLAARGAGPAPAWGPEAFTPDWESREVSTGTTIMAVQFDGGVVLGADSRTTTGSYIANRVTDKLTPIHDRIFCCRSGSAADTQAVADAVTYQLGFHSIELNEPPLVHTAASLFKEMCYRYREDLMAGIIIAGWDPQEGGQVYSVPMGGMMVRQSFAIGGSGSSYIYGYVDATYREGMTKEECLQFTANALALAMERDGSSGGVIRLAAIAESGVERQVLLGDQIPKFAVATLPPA

[23] = system: Plasmodium falciparum 3D7; test: Inhibition of 20S proteasome beta 5 subunit in bortezomib-resistant Plasmodium falciparum 3D7 assessed as inhibition of BMV037 probe labeling at 1 to 10 uM incubated for 1 hr by SDS-PAGE analysis; details: dose 1-10 µM
[24] = target: T9, Proteasome subunit beta type-7 (Homo sapiens, UniProt Q99436); test: Inhibition of human 20S constitutive proteasome beta 2 subunit trypsin-like activity using fluorogenic peptide Ac-WLR-AMC as substrate in presence of PA28alpha incubated for 1 to 2 hrs by fluorescence microplate reader assay
T9 sequence (Q99436 whole entry): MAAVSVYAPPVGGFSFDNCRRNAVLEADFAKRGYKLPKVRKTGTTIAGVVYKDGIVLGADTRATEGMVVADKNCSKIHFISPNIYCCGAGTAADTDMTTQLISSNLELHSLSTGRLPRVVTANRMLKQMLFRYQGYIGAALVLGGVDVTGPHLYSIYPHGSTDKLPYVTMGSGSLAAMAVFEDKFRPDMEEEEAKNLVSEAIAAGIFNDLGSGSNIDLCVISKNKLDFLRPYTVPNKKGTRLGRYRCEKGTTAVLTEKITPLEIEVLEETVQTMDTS

[25] = target: T10, Proteasome subunit beta type-8 (Homo sapiens, UniProt P28062); test: Inhibition of human 20S immunoproteasome beta 5 subunit chymotrypsin-like activity using fluorogenic peptide Ac-WLA-AMC as substrate in presence of PA28alpha incubated for 1 to 2 hrs by fluorescence microplate reader assay
T10 sequence (P28062 whole entry): T2 sequence (whole entry)

[26] = Selectivity index, ratio of LD50 for cytotoxicity against human HepG2 cells to LD50 for antiplasmodial activity against Plasmodium falciparum 3D7 sorbitol-treated ring stage; assay type: toxicity, cell-based; details: read-out: Selectivity Index

SMILES: CC(C)C[C@H](NC(=O)[C@H](Cc1ccccc1)NC(=O)c1cnccn1)B(O)O [BORTEZOMIB]
LC50 (Plasmodium falciparum [1]): 120 nM
inhibition [2]: Active
LC50 (Plasmodium falciparum [3]): 60 nM
inhibition [4]: Active
LC50 (Plasmodium falciparum [5]): 1100 nM
LC50 (Plasmodium falciparum [6]): 1300 nM
inhibition [7]: Active
inhibition [8]: Active
LC50 (Plasmodium falciparum [9]): 180 nM
inhibition [10]: Active
IC50 [11]: 1600 nM
inhibition [12]: Active
IC50 [13]: 320 nM
inhibition (Plasmodium falciparum [14]): Active
IC50 [15]: 53 nM

inhibition (Plasmodium falciparum [16]): inactive
inhibition (Plasmodium falciparum [17]): Active
inhibition (Plasmodium falciparum [18]): Active
SMILES: CC(C)C[C@H](NC(=O)[C@H](CCc1ccccc1)NC(=O)CN1CCOCC1)C(=O)N[C@@H](Cc1ccccc1)C(=O)N[C@@H](CC(C)C)C(=O)[C@@]1(C)CO1

SMILES: CC(=O)N1CCC[C@H]1C(=O)N[C@@H](C)C(=O)N[C@@H](CC(C)C)B(O)O
LC50 (Plasmodium falciparum [1]): 1500 nM
IC50 [19]: 13 nM
LC50 (Plasmodium falciparum [3]): 160 nM
IC50 [20]: > 10000 nM
IC50 [21]: 97 nM
IC50 [22]: 320 nM
inhibition [23]: inactive
IC50 [24]: > 10000 nM
IC50 [25]: 63 nM
LC50 (Plasmodium falciparum [9]): 1800 nM
IC50 [11]: > 10000 nM
selectivity ratio [26]: 15
IC50 [13]: 3000 nM
IC50 [15]: 2900 nM
